Converted amounts (≈) assume the structure as drawn.
Columns and labels:
Pichia kudriavzevii = test: Antifungal activity against Candida krusei CAB 396420 assessed as inhibition of fungal growth incubated for 24 hrs by broth microdilution method; format: functional
Method in brief: (§1)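 Broth microdilution per CLSI guidelines against clinical isolates, incubated at 35 °C for 24 h (Candida, Aspergillus) or 48 h (Cryptococcus). MIC was the lowest concentration giving 50% growth inhibition.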

Candida albicans [1] = test: Antifungal activity against wild type Candida albicans SC5314 assessed as inhibition of fungal growth; format: functional
[Candida] auris [2] = Antifungal activity against Candida auris 382 assessed as inhibition of fungal growth incubated for 24 hrs by broth microdilution method; format: functional; conditions: Candidozyma auris
Method in brief: (§2)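 Clinical isolate; CLSI broth microdilution over a range of concentrations (media listed: RPMI 1640, MOPS, YPD). MIC taken as lowest concentration giving 50% growth inhibition after 24 h at 35 °C.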

Vero = test: Cytotoxicity against African green monkey Vero cells assessed as inhibition of cell viability at 128 ug/ml incubated for 2 hrs by MTS assay; format: toxicity, cell-based; conditions: chlorocebus sabaeus, dose 128 µg/ml
Method in brief: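 Vero cells were grown in MEM with 10% FBS, 1 mM sodium pyruvate and penicillin–streptomycin, then exposed to compounds for 2 h at 37 °C, 5% CO2, in triplicate. MTS was added for 3 h and OD490 read. Viability was expressed as % of DMSO-matched controls (mean ± SD).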

[3] = Selectivity ratio of CC50 for cytotoxicity against human Caco-2 cells to MIC for antifungal activity against Cryptococcus neoformans NR 48767; format: toxicity, cell-based
Cryptococcus neoformans [4] = test: Antifungal activity against Cryptococcus neoformans NR 41300 assessed as inhibition of fungal growth incubated for 48 hrs by broth microdilution method; format: functional
Method in brief: (§3)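 Clinical isolate; CLSI broth microdilution over a range of concentrations (media listed: RPMI 1640, MOPS, YPD). MIC read as lowest concentration inhibiting growth by 50% after 48 h incubation at 35 °C.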

Cryptococcus neoformans [5] = test: Antifungal activity against Cryptococcus neoformans NR 48770 assessed as inhibition of fungal growth incubated for 48 hrs by broth microdilution method; format: functional; method in brief: as §3
[6] = Selectivity ratio of CC50 for cytotoxicity against African green monkey Vero cells to MIC for antifungal activity against Cryptococcus gattii NR 43213; format: toxicity, cell-based
[7] = Selectivity ratio of CC50 for cytotoxicity against human Caco-2 cells to MIC for antifungal activity against Cryptococcus neoformans NR 41298; format: toxicity, cell-based
Aspergillus fumigatus = test: Antifungal activity against Aspergillus fumigatus NR 35303 assessed as inhibition of fungal growth incubated for 24 hrs by broth microdilution method; format: functional; method in brief: as §1
Caco-2 = test: Cytotoxicity against human Caco-2 cells assessed as inhibition of cell viability at 128 ug/ml incubated for 2 hrs by MTS assay; format: toxicity, cell-based; conditions: caco-2, 2 h, dose 128 µg/ml
Method in brief: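 Caco-2 cells were grown in DMEM with 10% FBS, 1× nonessential amino acids and penicillin–streptomycin, then treated with 32, 64 and 128 μg mL−1 for 2 h at 37 °C, 5% CO2, in triplicate. MTS was added for 3 h and OD490 read. Viability was expressed as % of DMSO control (mean ± SD).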

[8] = Antifungal activity against Cryptococcus gattii NR 43209 assessed as inhibition of fungal growth incubated for 48 hrs by broth microdilution method; format: functional, Cryptococcus gattii VGI; method in brief: as §1
Cryptococcus neoformans [9] = test: Antifungal activity against Cryptococcus neoformans NR 48771 assessed as inhibition of fungal growth incubated for 48 hrs by broth microdilution method; format: functional; method in brief: as §3
Candida albicans [10] = test: Antifungal activity against Candida albicans ATCC 10231 assessed as inhibition of fungal growth incubated for 24 hrs by broth microdilution method; format: functional; method in brief: as §1
[11] = Selectivity ratio of CC50 for cytotoxicity against African green monkey Vero cells to MIC for antifungal activity against Cryptococcus neoformans NR 41299; format: toxicity, cell-based
[12] = Selectivity ratio of CC50 for cytotoxicity against African green monkey Vero cells to MIC for antifungal activity against Cryptococcus gattii NR 43214; format: toxicity, cell-based
[Candida] auris [13] = Antifungal activity against Candida auris 383 assessed as inhibition of fungal growth incubated for 24 hrs by broth microdilution method; format: functional; conditions: Candidozyma auris; method in brief: as §2
[14] = Selectivity ratio of CC50 for cytotoxicity against African green monkey Vero cells to MIC for antifungal activity against Cryptococcus gattii NR 43209; format: toxicity, cell-based
Cryptococcus neoformans [15] = test: Antifungal activity against Cryptococcus neoformans NR 41299 assessed as inhibition of fungal growth incubated for 48 hrs by broth microdilution method; format: functional; method in brief: as §3
[16] = Antifungal activity against Cryptococcus gattii NR 43214 assessed as inhibition of fungal growth incubated for 48 hrs by broth microdilution method; format: functional, Cryptococcus gattii VGI; method in brief: as §1
[17] = Antifungal activity against Cryptococcus gattii NR 43216 assessed as inhibition of fungal growth incubated for 48 hrs by broth microdilution method; format: functional, Cryptococcus gattii VGI; method in brief: as §1
Cryptococcus neoformans [18] = test: Antifungal activity against Cryptococcus neoformans NR 48773 assessed as inhibition of fungal growth incubated for 48 hrs by broth microdilution method; format: functional; method in brief: as §3
Escherichia coli [19] = test: Antibacterial activity against Escherichia coli JW55031 harboring tolC mutant assessed as inhibition of bacterial growth; format: functional
[20] = Selectivity ratio of CC50 for cytotoxicity against human Caco-2 cells to MIC for antifungal activity against Cryptococcus neoformans NR 41300; format: toxicity, cell-based
Nakaseomyces glabratus [21] = test: Antifungal activity against Candida glabrata ATCC 66032 assessed as inhibition of fungal growth incubated for 24 hrs by broth microdilution method; format: functional; method in brief: as §2
Nakaseomyces glabratus [22] = test: Antifungal activity against Candida glabrata ATCC MYA2950 assessed as inhibition of fungal growth incubated for 24 hrs by broth microdilution method; format: functional; method in brief: as §2
[23] = Selectivity ratio of CC50 for cytotoxicity against human Caco-2 cells to MIC for antifungal activity against Cryptococcus neoformans NR 48771; format: toxicity, cell-based
Lactobacillus gasseri = test: Antibacterial activity against Lactobacillus gasseri HM400 assessed as inhibition of bacterial growth; format: toxicity, organism-based
[24] = Selectivity ratio of CC50 for cytotoxicity against African green monkey Vero cells to MIC for antifungal activity against Cryptococcus gattii NR 43216; format: toxicity, cell-based
[25] = Selectivity ratio of CC50 for cytotoxicity against African green monkey Vero cells to MIC for antifungal activity against Cryptococcus neoformans NR 48767; format: toxicity, cell-based
Cryptococcus neoformans [26] = test: Antibiofilm activity against Cryptococcus neoformans NR 41300 assessed as inhibition of biofilm formation at 0.5xMIC measured after 48 hrs by crystal violet staining based analysis; format: functional
Method in brief: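 Overnight C. neoformans was washed twice in PBS and adjusted to 105 cells per mL in RPMI. Cells were exposed to compound at 0.5 × MIC for 48 h at 35 °C. Biofilm was rinsed, dried, stained with 0.1% crystal violet, and the dye extracted with glacial acetic acid; OD595 readout.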

Candida albicans [27] = test: Antifungal activity against Candida albicans NR 29448 assessed as inhibition of fungal growth incubated for 24 hrs by broth microdilution method; format: functional; method in brief: as §2
Clostridioides difficile = test: Antibacterial activity against Clostridium difficile ATCC BAA1870 assessed as inhibition of bacterial growth; format: functional
[28] = Selectivity ratio of CC50 for cytotoxicity against African green monkey Vero cells to MIC for antifungal activity against Cryptococcus neoformans NR 48770; format: toxicity, cell-based
Escherichia coli [29] = test: Antibacterial activity against wild type Escherichia coli BW25113 assessed as inhibition of bacterial growth; format: functional
[30] = Selectivity ratio of CC50 for cytotoxicity against human Caco-2 cells to MIC for antifungal activity against Cryptococcus gattii NR 43213; format: toxicity, cell-based

In the case of `Cc1nc(-c2ccc3ccccc3c2)sc1-c1nnc(N[C@@H]2CCCC[C@H]2N)o1` (relative stereo), the MIC (Pichia kudriavzevii) was 1 µg/mL (≈ 2.47 µM), the MIC (Candida albicans [1]) was 1 µg/mL (≈ 2.47 µM) and the MIC ([Candida] auris [2]) was 2 µg/mL (≈ 4.93 µM). For the same molecule, the Activity (Vero) was “Non-Toxic”, the selectivity ratio [3] was 64 and the MIC (Cryptococcus neoformans [4]) was 1 µg/mL (≈ 2.47 µM). For the same molecule, the MIC (Cryptococcus neoformans [5]) was 1 µg/mL (≈ 2.47 µM), the selectivity ratio [6] was 64 and the selectivity ratio [7] was 64. For the same molecule, the MIC (Aspergillus fumigatus) was 4 µg/mL (≈ 9.86 µM), the Activity (Caco-2) was “Non-Toxic” and the MIC [8] was 1 µg/mL (≈ 2.47 µM). It also gave an MIC (Cryptococcus neoformans [9]) of 1 µg/mL (≈ 2.47 µM), an MIC (Candida albicans [10]) of 4 µg/mL (≈ 9.86 µM) and a selectivity ratio [11] of 64. The selectivity ratio [12] was 64, the MIC ([Candida] auris [13]) was 1 µg/mL (≈ 2.47 µM) and the selectivity ratio [14] was 64. The MIC (Cryptococcus neoformans [15]) was 1 µg/mL (≈ 2.47 µM), the MIC [16] was 1 µg/mL (≈ 2.47 µM) and the MIC [17] was 2 µg/mL (≈ 4.93 µM). For the same molecule, the MIC (Cryptococcus neoformans [18]) was 2 µg/mL (≈ 4.93 µM), the MIC (Escherichia coli [19]) was over 64 µg/mL and the selectivity ratio [20] was 64. The MIC (Nakaseomyces glabratus [21]) was 1 µg/mL (≈ 2.47 µM), the MIC (Nakaseomyces glabratus [22]) was 1 µg/mL (≈ 2.47 µM) and the selectivity ratio [23] was 64. For the same molecule, the MIC (Lactobacillus gasseri) was over 128 µg/mL, the selectivity ratio [24] was 64 and the selectivity ratio [25] was 64. For the same molecule, the “growth inhibition (GI)” value (Cryptococcus neoformans [26]) was about 56%, the MIC (Candida albicans [27]) was 4 µg/mL (≈ 9.86 µM) and the MIC (Clostridioides difficile) was 32 µg/mL (≈ 78.9 µM). It also gave a selectivity ratio [28] of 64, an MIC (Escherichia coli [29]) of over 64 µg/mL and a selectivity ratio [30] of 64.

With `Cc1nc(-c2ccc3ccccc3c2)sc1-c1nnc(N[C@@H]2CCCC[C@@H]2N)o1` (relative stereo) the MIC (Pichia kudriavzevii) was 1 µg/mL (≈ 2.47 µM), the MIC (Candida albicans [1]) was 1 µg/mL (≈ 2.47 µM) and the MIC ([Candida] auris [2]) was 2 µg/mL (≈ 4.93 µM). For the same molecule, the Activity (Vero) was “Non-Toxic”, the selectivity ratio [3] was 64 and the MIC (Cryptococcus neoformans [4]) was 1 µg/mL (≈ 2.47 µM). For the same molecule, the MIC (Cryptococcus neoformans [5]) was 1 µg/mL (≈ 2.47 µM), the selectivity ratio [6] was 64 and the selectivity ratio [7] was 64. The MIC (Aspergillus fumigatus) was 8 µg/mL (≈ 19.7 µM), the Activity (Caco-2) was “Non-Toxic” and the MIC [8] was 1 µg/mL (≈ 2.47 µM). For the same molecule, the MIC (Cryptococcus neoformans [9]) was 2 µg/mL (≈ 4.93 µM), the MIC (Candida albicans [10]) was 4 µg/mL (≈ 9.86 µM) and the selectivity ratio [11] was 64. For the same molecule, the selectivity ratio [12] was 64, the MIC ([Candida] auris [13]) was 1 µg/mL (≈ 2.47 µM) and the selectivity ratio [14] was 64. It also gave an MIC (Cryptococcus neoformans [15]) of 2 µg/mL (≈ 4.93 µM), an MIC [16] of 2 µg/mL (≈ 4.93 µM) and an MIC [17] of 2 µg/mL (≈ 4.93 µM). The MIC (Cryptococcus neoformans [18]) was 2 µg/mL (≈ 4.93 µM), the MIC (Escherichia coli [19]) was over 64 µg/mL and the selectivity ratio [20] was 64. The MIC (Nakaseomyces glabratus [21]) was 1 µg/mL (≈ 2.47 µM), the MIC (Nakaseomyces glabratus [22]) was 0.5 µg/mL (≈ 1.23 µM) and the selectivity ratio [23] was 64. For the same molecule, the MIC (Lactobacillus gasseri) was over 128 µg/mL, the selectivity ratio [24] was 64 and the selectivity ratio [25] was 64. For the same molecule, the “growth inhibition (GI)” value (Cryptococcus neoformans [26]) was about 53%, the MIC (Candida albicans [27]) was 4 µg/mL (≈ 9.86 µM) and the MIC (Clostridioides difficile) was 64 µg/mL (≈ 158 µM). The selectivity ratio [28] was 64, the MIC (Escherichia coli [29]) was over 64 µg/mL and the selectivity ratio [30] was 64.
